Measurements taken from ChEMBL document CHEMBL4152279, “Synthesis, cytotoxic evaluation and target identification of thieno[2,3-d]pyrimidine derivatives with a dithiocarbamate side chain at C2 position” (Eur J Med Chem, 2018).
Activity calls are given as the source filed them. The calls are words filed in the database; no cut-off is given here.

Columns and labels:
[1] = molecular target: T1, RNA-binding protein EWS (Homo sapiens) (UniProt Q01844); test: Binding affinity to RNA-binding protein EWS isoform 6 in human A549 cells at 0.15 mM after 4 hrs by HPLC-MS based pull down assay relative to control; format: cell-based
T1 sequence (whole entry): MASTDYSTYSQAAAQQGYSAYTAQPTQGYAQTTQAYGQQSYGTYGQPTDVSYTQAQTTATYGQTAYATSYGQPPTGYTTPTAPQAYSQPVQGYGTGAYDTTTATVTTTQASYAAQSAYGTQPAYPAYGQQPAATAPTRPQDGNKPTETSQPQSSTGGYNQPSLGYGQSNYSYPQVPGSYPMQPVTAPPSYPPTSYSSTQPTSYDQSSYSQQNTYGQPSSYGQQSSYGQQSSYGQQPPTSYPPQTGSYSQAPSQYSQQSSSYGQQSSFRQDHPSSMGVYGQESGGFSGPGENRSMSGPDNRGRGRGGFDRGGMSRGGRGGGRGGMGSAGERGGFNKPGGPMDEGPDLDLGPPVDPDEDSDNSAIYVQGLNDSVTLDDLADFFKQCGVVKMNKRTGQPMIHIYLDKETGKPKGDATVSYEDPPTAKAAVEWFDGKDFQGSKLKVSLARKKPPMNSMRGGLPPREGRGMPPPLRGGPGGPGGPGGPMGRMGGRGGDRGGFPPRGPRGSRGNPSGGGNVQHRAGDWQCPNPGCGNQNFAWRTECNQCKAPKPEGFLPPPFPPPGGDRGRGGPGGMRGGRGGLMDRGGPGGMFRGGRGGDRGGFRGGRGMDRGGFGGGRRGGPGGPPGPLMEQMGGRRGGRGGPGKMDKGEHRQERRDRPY
Summary of the method: (§1)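 A549 lysate in NETN buffer (pH 8.0, 0.5% NP-40) incubated with biotinylated probe (0.15 mM final) 4 h at 4 °C, with biotin or control probe as comparators. Streptavidin Dynabeads 1 h at 4 °C, six NETN washes, proteins eluted by boiling in SDS buffer. After trypsin digestion, identification by LC-MS/MS on Q Exactive HF.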

A549 [2] = test: Binding affinity to tubulin alpha-3E in human A549 cells at 0.15 mM after 4 hrs by HPLC-MS based pull down assay relative to control; format: cell-based; summary of the method: as §1
A549 [3] = test: Binding affinity to tubulin beta in human A549 cells at 0.15 mM after 4 hrs by HPLC-MS based pull down assay relative to control; format: cell-based; summary of the method: as §1
[4] = molecular target: Tubulin beta-4B chain (Homo sapiens) (UniProt P68371); test: Binding affinity to tubulin beta-4B in human A549 cells at 0.15 mM after 4 hrs by HPLC-MS based pull down assay relative to control; format: cell-based; summary of the method: as §1
[5] = molecular target: Probable ATP-dependent RNA helicase DDX17 (Homo sapiens) (UniProt Q92841); test: Binding affinity to DDX17 in human A549 cells at 0.15 mM after 4 hrs by HPLC-MS based pull down assay relative to control; format: cell-based; summary of the method: as §1
[6] = molecular target: T2, Nucleolar RNA helicase 2 (Homo sapiens) (UniProt Q9NR30); test: Binding affinity to nucleolar RNA helicase 2 in human A549 cells at 0.15 mM after 4 hrs by HPLC-MS based pull down assay relative to control; format: cell-based; summary of the method: as §1
T2 sequence (whole entry): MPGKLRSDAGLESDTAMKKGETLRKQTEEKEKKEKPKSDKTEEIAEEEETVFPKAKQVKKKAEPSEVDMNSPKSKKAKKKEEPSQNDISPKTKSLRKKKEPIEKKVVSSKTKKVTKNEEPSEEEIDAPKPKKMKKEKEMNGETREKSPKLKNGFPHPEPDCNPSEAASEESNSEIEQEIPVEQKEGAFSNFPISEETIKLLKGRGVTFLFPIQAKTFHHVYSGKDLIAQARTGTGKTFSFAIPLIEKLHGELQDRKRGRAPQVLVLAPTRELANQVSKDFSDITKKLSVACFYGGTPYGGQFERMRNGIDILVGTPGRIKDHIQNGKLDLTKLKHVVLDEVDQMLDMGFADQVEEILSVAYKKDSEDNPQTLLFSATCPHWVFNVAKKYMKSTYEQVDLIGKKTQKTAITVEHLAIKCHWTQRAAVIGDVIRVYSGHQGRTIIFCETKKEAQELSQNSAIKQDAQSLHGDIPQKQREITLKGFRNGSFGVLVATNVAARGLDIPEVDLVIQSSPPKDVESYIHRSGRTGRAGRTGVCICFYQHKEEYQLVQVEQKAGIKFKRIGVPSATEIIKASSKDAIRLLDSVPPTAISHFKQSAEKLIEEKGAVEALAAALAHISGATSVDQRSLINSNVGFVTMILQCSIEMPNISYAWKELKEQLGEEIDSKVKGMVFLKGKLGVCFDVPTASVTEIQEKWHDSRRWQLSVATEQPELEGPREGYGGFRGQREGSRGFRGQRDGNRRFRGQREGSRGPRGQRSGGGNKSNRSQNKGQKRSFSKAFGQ

[7] = molecular target: Ubiquitin carboxyl-terminal hydrolase 10 (Homo sapiens) (UniProt Q14694); test: Binding affinity to ubiquitin carboxyl-terminal hydrolase 10 isoform-2 in human A549 cells at 0.15 mM after 4 hrs by HPLC-MS based pull down assay relative to control; format: cell-based; summary of the method: as §1
[8] = molecular target: Serine/arginine-rich splicing factor 1 (Homo sapiens) (UniProt Q07955); test: Binding affinity to serine/arginine-rich-splicing factor 1 in human A549 cells at 0.15 mM after 4 hrs by HPLC-MS based pull down assay relative to control; format: cell-based; summary of the method: as §1
[9] = molecular target: Serine/arginine-rich splicing factor 9 (Homo sapiens) (UniProt Q13242); test: Binding affinity to serine/arginine-rich-splicing factor 9 in human A549 cells at 0.15 mM after 4 hrs by HPLC-MS based pull down assay relative to control; format: cell-based; summary of the method: as §1
A549 [10] = test: Binding affinity to tubulin alpha in human A549 cells immunoblot based based pull down assay; format: cell-based
Summary of the method: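 A549 lysate in NETN buffer incubated with biotin, biotinylated probe or control probe at 4 °C, then streptavidin Dynabeads 1 h at 4 °C. Beads washed six times, bound proteins run on SDS-PAGE and immunoblotted for α-tubulin.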

Sus scrofa [11] = species on record: Sus scrofa; test: Binding affinity to porcine tubulin after overnight incubation by streptavidin pull down assay
Summary of the method: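 Purified porcine neuronal tubulin incubated with biotin, biotinylated probe or control probe in NETN buffer at 4 °C. Streptavidin Dynabeads 1 h at 4 °C, six washes, then SDS-PAGE and α-tubulin immunoblot.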

Sus scrofa [12] = species on record: Sus scrofa; test: Inhibition of vinblastine binding to porcine tubulin treated 2 hrs post colchicine treatment by pull down assay
Summary of the method: (§2)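 Porcine neuronal tubulin was preincubated with excess taxol, colchicine, vinblastine or nocodazole for 2 h at 4 °C. Biotinylated probe was then added in NETN buffer, followed by streptavidin Dynabead pull-down for 1 h at 4 °C and six washes. Bound α-tubulin was detected by SDS–PAGE and immunoblot. Three independent experiments.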

Sus scrofa [13] = species on record: Sus scrofa; test: Inhibition of nocodazole binding to porcine tubulin treated 2 hrs post colchicine treatment by pull down assay; summary of the method: as §2
Sus scrofa [14] = species on record: Sus scrofa; test: Inhibition of taxol binding to porcine tubulin treated 2 hrs post colchicine treatment by pull down assay; summary of the method: as §2
Sus scrofa [15] = species on record: Sus scrofa; test: Inhibition of vinblastine binding to porcine tubulin preincubated with tubulin followed by vinblastine treatment measured after 2 hrs by immunoblot analysis
Sus scrofa [16] = species on record: Sus scrofa; test: Inhibition of nocodazole binding to porcine tubulin preincubated with tubulin followed by nocodazole treatment measured after 2 hrs by immunoblot analysis

Chain of Serine/arginine-rich splicing factor 1 (Homo sapiens) (Q07955 whole entry): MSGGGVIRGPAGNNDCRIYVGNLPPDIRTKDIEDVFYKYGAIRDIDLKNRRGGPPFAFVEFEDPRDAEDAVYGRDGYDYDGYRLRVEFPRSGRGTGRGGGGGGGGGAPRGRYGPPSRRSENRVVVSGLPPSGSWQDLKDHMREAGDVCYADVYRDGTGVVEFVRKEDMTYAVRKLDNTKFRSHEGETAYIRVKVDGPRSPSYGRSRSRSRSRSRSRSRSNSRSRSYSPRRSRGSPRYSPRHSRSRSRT
Chain of Tubulin beta-4B chain (Homo sapiens) (P68371 whole entry): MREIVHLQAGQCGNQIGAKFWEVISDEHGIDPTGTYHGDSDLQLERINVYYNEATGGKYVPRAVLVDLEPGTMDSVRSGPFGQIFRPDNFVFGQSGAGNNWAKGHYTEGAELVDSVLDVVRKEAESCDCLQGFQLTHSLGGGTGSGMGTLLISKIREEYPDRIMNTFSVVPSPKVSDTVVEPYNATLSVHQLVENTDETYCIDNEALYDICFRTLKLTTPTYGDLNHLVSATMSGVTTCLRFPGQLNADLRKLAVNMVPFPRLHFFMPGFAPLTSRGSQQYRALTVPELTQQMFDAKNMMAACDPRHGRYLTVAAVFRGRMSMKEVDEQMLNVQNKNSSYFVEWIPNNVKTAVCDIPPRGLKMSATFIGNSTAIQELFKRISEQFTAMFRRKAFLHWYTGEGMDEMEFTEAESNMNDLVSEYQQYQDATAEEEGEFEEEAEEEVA
Chain of Ubiquitin carboxyl-terminal hydrolase 10 (Homo sapiens) (Q14694 whole entry, canonical isoform): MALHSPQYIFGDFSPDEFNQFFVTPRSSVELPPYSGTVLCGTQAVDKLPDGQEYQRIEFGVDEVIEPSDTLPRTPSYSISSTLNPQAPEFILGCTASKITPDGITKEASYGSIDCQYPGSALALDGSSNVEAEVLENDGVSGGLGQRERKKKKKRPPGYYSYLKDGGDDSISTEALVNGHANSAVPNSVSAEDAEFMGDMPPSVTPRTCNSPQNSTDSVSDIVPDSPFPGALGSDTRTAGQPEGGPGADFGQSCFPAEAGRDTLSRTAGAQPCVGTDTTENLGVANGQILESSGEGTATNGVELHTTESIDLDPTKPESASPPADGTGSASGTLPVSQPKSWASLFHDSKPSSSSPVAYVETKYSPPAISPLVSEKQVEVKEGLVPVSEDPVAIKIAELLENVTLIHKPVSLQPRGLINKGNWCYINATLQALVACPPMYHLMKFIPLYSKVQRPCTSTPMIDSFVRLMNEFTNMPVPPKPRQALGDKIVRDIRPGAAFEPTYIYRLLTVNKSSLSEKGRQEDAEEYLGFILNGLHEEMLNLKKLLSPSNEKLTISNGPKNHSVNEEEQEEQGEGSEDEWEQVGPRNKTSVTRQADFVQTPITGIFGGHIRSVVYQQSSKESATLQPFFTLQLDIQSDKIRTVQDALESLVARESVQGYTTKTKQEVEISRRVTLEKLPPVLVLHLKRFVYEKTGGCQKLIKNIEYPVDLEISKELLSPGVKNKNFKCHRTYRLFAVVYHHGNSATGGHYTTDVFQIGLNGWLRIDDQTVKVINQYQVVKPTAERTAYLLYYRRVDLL
Chain of Probable ATP-dependent RNA helicase DDX17 (Homo sapiens) (Q92841 whole entry): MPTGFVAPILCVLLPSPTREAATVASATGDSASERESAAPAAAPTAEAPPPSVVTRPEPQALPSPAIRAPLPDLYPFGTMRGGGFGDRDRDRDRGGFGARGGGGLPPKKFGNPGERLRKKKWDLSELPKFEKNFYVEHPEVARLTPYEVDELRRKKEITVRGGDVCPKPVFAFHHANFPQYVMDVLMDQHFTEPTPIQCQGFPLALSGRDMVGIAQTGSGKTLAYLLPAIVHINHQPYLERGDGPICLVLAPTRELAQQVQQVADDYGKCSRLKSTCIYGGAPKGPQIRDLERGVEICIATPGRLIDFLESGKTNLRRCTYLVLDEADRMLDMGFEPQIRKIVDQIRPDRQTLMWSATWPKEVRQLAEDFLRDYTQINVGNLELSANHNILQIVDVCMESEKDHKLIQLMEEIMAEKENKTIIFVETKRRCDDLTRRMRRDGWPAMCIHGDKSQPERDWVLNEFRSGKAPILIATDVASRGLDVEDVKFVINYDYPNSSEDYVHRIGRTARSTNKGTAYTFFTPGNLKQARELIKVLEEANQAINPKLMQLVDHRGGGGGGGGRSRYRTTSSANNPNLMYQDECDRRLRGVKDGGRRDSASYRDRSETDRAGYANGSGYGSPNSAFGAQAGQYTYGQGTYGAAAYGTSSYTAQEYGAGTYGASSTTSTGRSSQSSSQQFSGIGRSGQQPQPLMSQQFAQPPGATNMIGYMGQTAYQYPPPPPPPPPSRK
Chain of Serine/arginine-rich splicing factor 9 (Homo sapiens) (Q13242 whole entry): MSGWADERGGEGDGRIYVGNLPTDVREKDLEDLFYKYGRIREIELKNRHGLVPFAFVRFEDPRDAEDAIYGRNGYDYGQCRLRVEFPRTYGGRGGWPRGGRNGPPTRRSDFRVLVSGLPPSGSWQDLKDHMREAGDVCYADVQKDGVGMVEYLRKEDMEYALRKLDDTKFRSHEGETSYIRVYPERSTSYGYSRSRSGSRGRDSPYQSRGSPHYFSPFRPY

- Activity [1]: 40.5%
- Activity [4]: 34.2%
- Activity [5]: 52.8%
- Activity [6]: 35.1%
- Activity [7]: 42.8%
- Activity [8]: 52.2%
- Activity [9]: 63.8%
- Activity (Sus scrofa [11]): Active
- inhibition (Sus scrofa [12]): Active
- inhibition (Sus scrofa [13]): Active
- inhibition (Sus scrofa [14]): inactive
- inhibition (Sus scrofa [15]): Active
- inhibition (Sus scrofa [16]): Active
Compound: Cc1cc2c(=O)[nH]c(CSC(=S)N(CCCNC(=O)CCCC[C@@H]3SC[C@@H]4NC(=O)N[C@@H]43)Cc3ccc(C#N)cc3)nc2s1
- Activity (A549 [2]): 15.3%
- Activity (A549 [3]): 35.7%
- Activity (A549 [10]): Active
